These results are taken from ChEMBL document CHEMBL4622973, “Discovery of Potent Small-Molecule SIRT6 Activators: Structure-Activity Relationship and Anti-Pancreatic Ductal Adenocarcinoma Activity” (J Med Chem, 2020).

pEC50, pIC50, pKd: −log10 of the molar value. Calls of active or inactive are those of the source. The rule behind the calls is not given here.

Series [1] has as its target T1, NAD-dependent protein deacylase sirtuin-6 (Homo sapiens, UniProt Q8N6T7). Kind of series: Activation of N-terminal his-tagged human SIRT6 expressed in Escherichia coli M15 [pREP4] assessed as increase in peptide demyristoylation incubated for 120 mins using Ac-EALPKK(Myr)-AMC substrate by FDL assay relative to control. Summed up: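 Demyristoylation: 1 µM recombinant SIRT6 preincubated with compound for 20 min at 37 °C in 50 mM Tris-HCl pH 8.0, BSA 1 mg/mL, 1 mM DTT, with 10 µM Ac-EALPKK(Myr)-AMC. Fluorescence read. Mean ± s.d., triplicate wells, three independent experiments.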

A short description of series [2]: AUC (0 to t) in Sprague-Dawley rat at 10 mg/kg, po after 0.083 to 24 hrs by LC-MS/MS analysis. The following applies: in vivo. In kind it is ADME, organism-based. Summed up: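 Male Sprague-Dawley rats, 6-8 weeks old. Dosing solution of 10 (PO) or 2 (IV) mg/mL in 5% DMSO, 10% Solutol and 85% saline, pH 7. Blood taken by cardiac puncture at 0.083–24 h (PO) or 0.25–24 h (IV). Plasma levels measured by LC-MS/MS. Values are mean ± SD, n = 3.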

In series [3] the target is T1, NAD-dependent protein deacylase sirtuin-6. Briefly: […] in human BxPC3 cells assessed as reduction in IGF2BP3 expression levels at 25 uM incubated for 72 hrs by Western blot analysis. Type of series: cell-based. The following applies: BXPC-3. Summed up:
(§1)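 Cells incubated 72 h with various compound concentrations; whole-cell RIPA lysates with protease inhibitors, BCA-normalised, separated on 12% SDS-PAGE, transferred to PVDF, blocked in 5% milk or BSA. Probed 10 h at 4 °C with antibodies to SIRT6, acetyl-H3K9/K18/K56, total H3, Lin28b, Myc, IGF2BP3, β-actin; HRP secondary, chemiluminescent detection.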

For series [4] the target is unchanged. Kind of series: Activation of N-terminal his-tagged human SIRT6 expressed in Escherichia coli M15 [pREP4] assessed as increase in deacetylation activity incubated for 2 hrs using Ac-RYQK(Myr)-AMC substrate by FDL assay relative to control.
Series [5] in a line: Toxicity in BALB/c nude mouse xenografted with human PANC1 cells assessed as induction of toxicity symptoms at 100 to 150 mg/kg/day, po for 30 days. Type of series: organism-based, PANC-1. The following applies: in vivo, 720 h. Summed up:
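Female BALB/c nude mice, 6–8 weeks old, received 5×10⁶–1×10⁷ PANC-1 cells subcutaneously in the right flank. Once tumors reached 130–150 mm³, mice were randomized (n = 6) to vehicle or 100 or 150 mg/kg/d given orally for 30 days. Body weight and toxicity were monitored against the vehicle group.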

Series [6] addresses T1, NAD-dependent protein deacylase sirtuin-6. Kind of series: Binding affinity to N-terminal his-tagged human SIRT6 expressed in Escherichia coli M15 [pREP4] by ITC assay. Summed up: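 ITC at 25 °C in 20 mM HEPES pH 7.5, 100 mM NaCl, 2 mM DTT. SIRT6 (400 µM) injected into a cell holding activator (80 µM). Kd derived from the binding isotherm.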
A further series has as its target Histone deacetylase 1 (Homo sapiens, UniProt Q13547). Kind of series: Inhibition of HDAC1 (unknown origin) by FDL assay. Summed up: (§2)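 Selectivity testing by FDL assay at concentrations up to 200 µM. SIRT1-2 assays run by an outside contract provider. Values reported as IC50.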
Series [7] concerns the target T1, NAD-dependent protein deacylase sirtuin-6. Kind of series: Binding affinity to SIRT6 in human BxPC3 cells assessed as protection of SIRT6 protein from temperature-dependent degradation at 25 uM incubated for 72 hrs by CETSA. In kind it is cell-based. Particulars: BXPC-3. Summed up: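 Cells treated with compound (25 μM) or DMSO for 72 h, washed, resuspended in PBS with protease inhibitor cocktail, split into aliquots heated 3 min at a temperature gradient. Lysed by three freeze–thaw cycles, centrifuged at 4 °C for 15 min; soluble SIRT6 in supernatant detected by western blot. Triplicate.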

Series [8] can be described thus: Tmax in Sprague-Dawley rat at 2 mg/kg, iv after 0.25 to 24 hrs by LC-MS/MS analysis. Particulars: in vivo. Type of series: ADME, organism-based. The method in brief: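 Male Sprague-Dawley rats, 6–8 weeks old, received a single dose of 10 mg/kg p.o. or 2 mg/kg i.v. The vehicle was 5% DMSO, 10% Solutol and 85% saline at pH 7. Blood was taken by cardiac puncture at 0.083–24 h (p.o.) or 0.25–24 h (i.v.), and plasma was measured by LC-MS/MS. Values are mean ± SD, n = 3.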

The target of series [9] is T1, NAD-dependent protein deacylase sirtuin-6. Kind of series: Activation of N-terminal his-tagged human SIRT6 expressed in Escherichia coli M15 [pREP4] assessed as increase in peptide demyristoylation at 20 uM incubated for 120 mins using Ac-EALPKK(Myr)-AMC substrate by FDL assay relative to control. Summed up:
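Demyristoylation: 1 µM recombinant SIRT6 preincubated with compound for 20 min at 37 °C in 50 mM Tris-HCl pH 8.0, BSA 1 mg/mL, 1 mM DTT, with 10 µM Ac-EALPKK(Myr)-AMC. Started with 1 mM NAD and run 120 min at 37 °C. Developed 120 min at 37 °C with 5 mg/mL trypsin/8 mM nicotinamide. Fluorescence read. Mean ± s.d., triplicate wells, three independent experiments.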

Another series deals with PANC-1. Kind of series: Antitumor activity against human PANC1 cells xenografted in BALB/c nude mouse assessed as inhibition of tumor cell proliferation by measuring reduction in Ki67+ cells at 150 mg/kg/day, po for 30 days by IHC analysis. In kind it is functional, organism-based. The method in brief:
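PANC-1 subcutaneous xenografts in female BALB/c nude mice dosed orally for 30 days. Tumor tissue taken and stained by immunohistochemistry for Ki-67-positive cells, compared with vehicle.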

For a further series, the target named is Histone deacetylase 9 (Homo sapiens, UniProt Q9UKV0). Briefly: Inhibition of HDAC9 (unknown origin) by FDL assay. Summed up: as §2
Histone deacetylase 9, sequence (Q9UKV0 whole entry): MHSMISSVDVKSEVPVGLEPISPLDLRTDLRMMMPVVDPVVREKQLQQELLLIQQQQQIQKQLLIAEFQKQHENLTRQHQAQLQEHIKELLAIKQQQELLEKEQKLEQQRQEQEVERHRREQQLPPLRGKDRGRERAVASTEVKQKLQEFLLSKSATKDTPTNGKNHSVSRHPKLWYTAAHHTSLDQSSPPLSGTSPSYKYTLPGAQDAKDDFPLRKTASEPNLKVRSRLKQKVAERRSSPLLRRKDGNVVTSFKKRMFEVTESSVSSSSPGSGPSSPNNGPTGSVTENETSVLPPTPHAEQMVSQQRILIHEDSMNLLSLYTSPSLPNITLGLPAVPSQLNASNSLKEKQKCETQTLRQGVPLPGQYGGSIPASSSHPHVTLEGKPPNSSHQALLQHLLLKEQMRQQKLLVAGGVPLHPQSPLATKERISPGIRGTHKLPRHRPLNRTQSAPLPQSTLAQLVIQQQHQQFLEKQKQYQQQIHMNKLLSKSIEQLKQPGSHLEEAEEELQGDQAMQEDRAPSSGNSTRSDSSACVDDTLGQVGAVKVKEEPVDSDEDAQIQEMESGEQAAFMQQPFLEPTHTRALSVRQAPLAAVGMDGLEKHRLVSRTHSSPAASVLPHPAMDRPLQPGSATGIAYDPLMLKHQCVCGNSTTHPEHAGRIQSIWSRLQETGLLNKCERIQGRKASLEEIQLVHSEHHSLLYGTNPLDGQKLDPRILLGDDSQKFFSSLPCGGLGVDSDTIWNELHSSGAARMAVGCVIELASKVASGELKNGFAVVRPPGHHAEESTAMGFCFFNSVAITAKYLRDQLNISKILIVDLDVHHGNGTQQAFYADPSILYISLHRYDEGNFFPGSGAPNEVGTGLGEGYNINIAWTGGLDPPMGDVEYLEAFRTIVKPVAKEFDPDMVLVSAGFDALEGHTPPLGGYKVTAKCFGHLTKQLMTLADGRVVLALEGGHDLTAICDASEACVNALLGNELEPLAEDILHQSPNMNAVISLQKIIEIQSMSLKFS
For another series, the target named is Histone deacetylase 2 (Homo sapiens, UniProt Q92769). Briefly: Inhibition of HDAC2 (unknown origin) by FDL assay. Summed up:
as §2

Series [10] addresses T1, NAD-dependent protein deacylase sirtuin-6. Kind of series: […] in human BxPC3 cells assessed as reduction in H3K18ac levels incubated for 72 hrs by Western blot analysis. Type of series: cell-based. Particulars: BXPC-3. The method in brief:
as §1

For another series, the species on record is Homo sapiens. Briefly: Selectivity index, ratio of IC50 for SIRT1 (unknown origin) to EC1.5 for N-terminal his-tagged human SIRT6 expressed in Escherichia coli M15 [pREP4].
Series [11] addresses NAD-dependent protein deacylase sirtuin-5, mitochondrial (Homo sapiens, UniProt Q9NXA8). Kind of series: Inhibition of SIRT5 (unknown origin) by FDL assay. The method in brief: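 SIRT3 and SIRT5 tested by an outsourced FDL fluorogenic deacetylase assay, each from a different contract provider. The IC50 was determined for each enzyme, with concentrations going up to 200 μM.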

The subject of the next series is SK-OV-3. Kind of series: Antiproliferative activity against human SKOV3 cells assessed as reduction in cell viability incubated for 72 hrs by MTT assay. In kind it is functional, cell-based.
In series [12] the target is T1, NAD-dependent protein deacylase sirtuin-6. Kind of series: Activation of N-terminal his-tagged human SIRT6 expressed in Escherichia coli M15 [pREP4] assessed as increase in deacetylation activity incubated for 2 hrs using Ac-RYQK(Ac)-AMC substrate by HPLC analysis.

T1 sequence (Q8N6T7 whole entry): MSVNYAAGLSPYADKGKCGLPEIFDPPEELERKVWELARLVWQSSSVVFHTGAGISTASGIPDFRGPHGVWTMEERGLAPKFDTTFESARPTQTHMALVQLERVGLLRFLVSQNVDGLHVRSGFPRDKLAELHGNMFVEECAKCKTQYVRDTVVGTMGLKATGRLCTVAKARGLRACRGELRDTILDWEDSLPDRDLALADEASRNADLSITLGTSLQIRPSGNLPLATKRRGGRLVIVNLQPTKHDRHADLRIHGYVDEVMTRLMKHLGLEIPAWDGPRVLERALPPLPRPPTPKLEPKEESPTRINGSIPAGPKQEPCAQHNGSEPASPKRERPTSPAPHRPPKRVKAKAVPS
Histone deacetylase 2, sequence (Q92769 whole entry): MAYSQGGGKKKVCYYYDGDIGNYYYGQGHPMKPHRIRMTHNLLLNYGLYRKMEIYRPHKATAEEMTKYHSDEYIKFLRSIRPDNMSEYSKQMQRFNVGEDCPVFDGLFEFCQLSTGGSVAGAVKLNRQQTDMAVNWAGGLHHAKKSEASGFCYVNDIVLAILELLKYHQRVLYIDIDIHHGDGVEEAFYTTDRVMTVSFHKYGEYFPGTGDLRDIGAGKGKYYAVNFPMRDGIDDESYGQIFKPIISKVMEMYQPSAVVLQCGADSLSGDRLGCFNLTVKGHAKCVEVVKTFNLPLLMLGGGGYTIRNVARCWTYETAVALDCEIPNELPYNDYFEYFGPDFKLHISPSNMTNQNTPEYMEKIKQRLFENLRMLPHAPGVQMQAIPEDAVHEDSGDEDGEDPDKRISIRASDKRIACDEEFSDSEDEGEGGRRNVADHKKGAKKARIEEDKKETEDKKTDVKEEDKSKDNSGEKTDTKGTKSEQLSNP
Histone deacetylase 1, sequence (Q13547 whole entry): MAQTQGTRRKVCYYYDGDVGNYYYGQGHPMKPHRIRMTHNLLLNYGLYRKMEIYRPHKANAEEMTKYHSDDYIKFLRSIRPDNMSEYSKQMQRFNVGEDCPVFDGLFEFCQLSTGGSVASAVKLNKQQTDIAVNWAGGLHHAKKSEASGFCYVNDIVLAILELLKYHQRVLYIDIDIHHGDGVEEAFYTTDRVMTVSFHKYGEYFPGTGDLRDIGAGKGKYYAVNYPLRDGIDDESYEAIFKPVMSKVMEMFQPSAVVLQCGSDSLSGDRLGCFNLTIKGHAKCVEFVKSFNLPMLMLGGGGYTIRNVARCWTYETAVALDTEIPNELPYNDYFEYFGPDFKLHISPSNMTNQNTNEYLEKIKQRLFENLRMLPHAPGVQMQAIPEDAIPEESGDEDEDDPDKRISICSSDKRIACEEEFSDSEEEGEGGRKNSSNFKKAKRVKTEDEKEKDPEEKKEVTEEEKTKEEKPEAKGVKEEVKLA
NAD-dependent protein deacylase sirtuin-5, mitochondrial, sequence (Q9NXA8 whole entry): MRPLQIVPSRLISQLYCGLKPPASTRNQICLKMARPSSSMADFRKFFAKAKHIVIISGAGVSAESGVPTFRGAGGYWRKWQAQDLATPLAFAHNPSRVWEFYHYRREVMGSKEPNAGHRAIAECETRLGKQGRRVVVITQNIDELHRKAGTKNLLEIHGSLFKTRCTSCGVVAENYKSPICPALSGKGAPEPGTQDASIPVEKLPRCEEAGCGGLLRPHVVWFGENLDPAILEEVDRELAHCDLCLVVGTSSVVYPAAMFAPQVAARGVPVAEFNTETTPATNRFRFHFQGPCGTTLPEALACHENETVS

Regarding `O=C(NC(c1ccccc1)c1ccccc1)c1cc(-c2cc3ccccc3o2)nc2ccccc12`, the values for the EC1.5 in series [1] and in series [4] were 0.58 to 0.72 µM and 0.49 µM, respectively. Besides, the pEC50 in [1] is 5.05; in series [4] it was 5.26. Further, in series [2], the AUCt is 704.67 ng·mL·h. The inhibition result in series [3] is “Active”. Also, the Activity entry in [5] was “Non-Toxic”; in series [9], 1230%. In series [6], this compound had a pKd of 5.05. For the same compound, the negative-log IC50 (pIC50) (on Histone deacetylase 1; at Histone deacetylase 9; at Histone deacetylase 2; in series [11]) was below 3.70 in each case. For the same compound, the outcome (in series [7]; with PANC-1; in the series on SK-OV-3; in series [12]) was Active. The time to peak (Tmax) in series [8] stood at 4.8 min. Also, the inhibition result in series [10] is “Dose-dependent effect”. In the series listed under Homo sapiens, the Ratio stood at 300.
